This is an account of results in ChEMBL document CHEMBL4043093, “2-Oxo-3, 4-dihydropyrimido[4, 5-d]pyrimidinyl derivatives as new irreversible pan fibroblast growth factor receptor (FGFR) inhibitors” (Eur J Med Chem, 2017).

Each structure is given as a SMILES string.

The target in assay [1] is Ribosomal protein S6 kinase alpha-5 (Homo sapiens) (UniProt O75582). Nature of the assay: Inhibition of wild-type human partial length C-terminal RPS6KA5 kinase domain 2 (V390 to T718 residues) expressed in Escherichia coli BL21 assessed as residual activity at 1000 nM after 30 mins by Kinomescan method relative to control.
The subject of assay [2] is Tyrosine-protein kinase ABL1 (Homo sapiens), P00519 [H396P]. Nature of the assay: Inhibition of human phosphorylated ABL1 H396P mutant (S229 to K512 residues) expressed in HEK293 cells assessed as residual activity at 1000 nM after 30 mins by Kinomescan method relative to control. Type of assay: cell-based. In short, it runs like this: (§1)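 Single-point screen at a fixed 1 µM, run within a 456-kinase DiscoveRx KINOMEscan panel. Each kinase's read-out is Percent Control, i.e. signal relative to a control without compound. Hits were scored by a Percent Control < 35 cut-off, and an S(35) selectivity score was calculated across the non-mutant kinases.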

Assay [3] deals with Cyclin-dependent kinase 2 (Homo sapiens) (UniProt P24941). Nature of the assay: Inhibition of wild-type human full length CDK2 (M1 to L298 residues) expressed in Escherichia coli BL21 assessed as residual activity at 1000 nM after 30 mins by Kinomescan method relative to control. The method, boiled down: as §1
In assay [4] the target is Bone morphogenetic protein receptor type-2 (Homo sapiens) (UniProt Q13873). Nature of the assay: Inhibition of wild-type human partial length BMPR2 (R179 to Q526 residues) expressed in HEK293 cells assessed as residual activity at 1000 nM after 30 mins by Kinomescan method relative to control. It is filed as cell-based.
Assay [5] has as its system Leucine-rich repeat serine/threonine-protein kinase 2 (Homo sapiens), Q5S007 [G2019S]. In words: Inhibition of human partial length LRRK2 G2019S mutant (H970 to E2527 residues) expressed in HEK293 cells assessed as residual activity at 1000 nM after 30 mins by Kinomescan method relative to control. It is filed as cell-based. The method, boiled down:
(§2)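 KINOMEscan binding panel of 456 kinases, with the test compound at a single concentration of 1 µM. Read-out is Percent Control.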

Assay [6] addresses Casein kinase II subunit alpha (Homo sapiens) (UniProt P68400). In words: Inhibition of wild-type human full length CSNK2A1 (M1 to Q391 residues) expressed in HEK293 cells assessed as residual activity at 1000 nM after 30 mins by Kinomescan method relative to control. It is filed as cell-based. In short, it runs like this: as §1
In assay [7] the target is Phosphatidylinositol 4-kinase beta (Homo sapiens) (UniProt Q9UBF8). Nature of the assay: Inhibition of wild-type human full length PIK4CB (M1 to M828 residues) expressed in HEK293 cells assessed as residual activity at 1000 nM after 30 mins by Kinomescan method relative to control. Type of assay: cell-based. The method, boiled down:
(§3)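 Single-concentration screen at 1 µM across a 456-kinase KINOMEscan panel. The read-out is Percent Control for each kinase.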

In assay [8] the target is Serine/threonine-protein kinase RIO1 (Homo sapiens) (UniProt Q9BRS2). Nature of the assay: Inhibition of wild-type human full length RIOK1 (M1 to K568 residues) expressed in Escherichia coli BL21 assessed as residual activity at 1000 nM after 30 mins by Kinomescan method relative to control.
Assay [9] has as its target Calcium/calmodulin-dependent protein kinase type 1G (Homo sapiens) (UniProt Q96NX5). In words: Inhibition of wild-type human partial length CAMK1G (M1 to A342 residues) expressed in Escherichia coli BL21 assessed as residual activity at 1000 nM after 30 mins by Kinomescan method relative to control.
The target in assay [10] is MAP kinase-activated protein kinase 2 (Homo sapiens) (UniProt P49137). In words: Inhibition of wild-type human partial length MAPKAPK2 (V48 to D345 residues) expressed in Escherichia coli BL21 assessed as residual activity at 1000 nM after 30 mins by Kinomescan method relative to control.
Assay [11] concerns Proto-oncogene tyrosine-protein kinase receptor Ret (Homo sapiens), P07949 [V804L]. In words: Inhibition of human partial length RET V804L mutant (E713 to D1014 residues) expressed in Escherichia coli BL21 assessed as residual activity at 1000 nM after 30 mins by Kinomescan method relative to control. The method, boiled down:
as §1

Assay [12] has as its target Eukaryotic translation initiation factor 2-alpha kinase 1 (Homo sapiens) (UniProt Q9BQI3). Nature of the assay: Inhibition of wild-type human partial length EIF2AK1 (Q147 to E603 residues) expressed in HEK293 cells assessed as residual activity at 1000 nM after 30 mins by Kinomescan method relative to control. Type of assay: cell-based.
The target of assay [13] is Tyrosine-protein kinase HCK (Homo sapiens) (UniProt P08631). In words: Inhibition of wild-type human full length HCK (M22 to P526 residues) expressed in Escherichia coli BL21 assessed as residual activity at 1000 nM after 30 mins by Kinomescan method relative to control. The method, boiled down:
as §3

The target in assay [14] is Fibroblast growth factor receptor 1 (Homo sapiens, UniProt P11362). In words: Inhibition of wild-type human partial length FGFR1 (P357 to V669 residues) expressed in Escherichia coli BL21 assessed as residual activity at 1000 nM after 30 mins by Kinomescan method relative to control.
Assay [15] deals with Serine/threonine-protein kinase NIM1 (Homo sapiens) (UniProt Q8IY84). Nature of the assay: Inhibition of wild-type human partial length NIM1 (Q44 to N355 residues) expressed in HEK293 cells assessed as residual activity at 1000 nM after 30 mins by Kinomescan method relative to control. It is filed as cell-based.
For assay [16], the target named is Bone morphogenetic protein receptor type-1B (Homo sapiens) (UniProt O00238). Nature of the assay: Inhibition of wild-type human partial length BMPR1B (D178 to L502 residues) expressed in HEK293 cells assessed as residual activity at 1000 nM after 30 mins by Kinomescan method relative to control. It is filed as cell-based.
Assay [17] concerns the target Protein kinase C iota type (Homo sapiens) (UniProt P41743). In words: Inhibition of wild-type human partial length PRKCI (H215 to V587 residues) expressed in HEK293 cells assessed as residual activity at 1000 nM after 30 mins by Kinomescan method relative to control. It is filed as cell-based.
In assay [18] the test system is Receptor-type tyrosine-protein kinase FLT3 (Homo sapiens), P36888 [N841I]. In words: Inhibition of human partial length FLT3 N841I mutant (V592 to Y969 residues) expressed in Escherichia coli BL21 assessed as residual activity at 1000 nM after 30 mins by Kinomescan method relative to control. The method, boiled down:
as §2

Assay [19] concerns the target Tyrosine-protein kinase ZAP-70 (Homo sapiens) (UniProt P43403). Nature of the assay: Inhibition of wild-type human partial length ZAP70 (D20 to G299 residues) expressed in HEK293 cells assessed as residual activity at 1000 nM after 30 mins by Kinomescan method relative to control. It is filed as cell-based.
Assay [20] has as its system Tyrosine-protein kinase ABL1 (Homo sapiens), P00519 [T315I]. In words: Inhibition of human phosphorylated ABL1 T315I mutant (S229 to K512 residues) expressed in HEK293 cells assessed as residual activity at 1000 nM after 30 mins by Kinomescan method relative to control. It is filed as cell-based. The method, boiled down: as §1
Assay [21] has as its target RAC-alpha serine/threonine-protein kinase (Homo sapiens) (UniProt P31749). In words: Inhibition of wild-type human partial length AKT1 expressed in Escherichia coli BL21 assessed as residual activity at 1000 nM after 30 mins by Kinomescan method relative to control.

Fibroblast growth factor receptor 1, sequence (P11362 22-822 limits assumed): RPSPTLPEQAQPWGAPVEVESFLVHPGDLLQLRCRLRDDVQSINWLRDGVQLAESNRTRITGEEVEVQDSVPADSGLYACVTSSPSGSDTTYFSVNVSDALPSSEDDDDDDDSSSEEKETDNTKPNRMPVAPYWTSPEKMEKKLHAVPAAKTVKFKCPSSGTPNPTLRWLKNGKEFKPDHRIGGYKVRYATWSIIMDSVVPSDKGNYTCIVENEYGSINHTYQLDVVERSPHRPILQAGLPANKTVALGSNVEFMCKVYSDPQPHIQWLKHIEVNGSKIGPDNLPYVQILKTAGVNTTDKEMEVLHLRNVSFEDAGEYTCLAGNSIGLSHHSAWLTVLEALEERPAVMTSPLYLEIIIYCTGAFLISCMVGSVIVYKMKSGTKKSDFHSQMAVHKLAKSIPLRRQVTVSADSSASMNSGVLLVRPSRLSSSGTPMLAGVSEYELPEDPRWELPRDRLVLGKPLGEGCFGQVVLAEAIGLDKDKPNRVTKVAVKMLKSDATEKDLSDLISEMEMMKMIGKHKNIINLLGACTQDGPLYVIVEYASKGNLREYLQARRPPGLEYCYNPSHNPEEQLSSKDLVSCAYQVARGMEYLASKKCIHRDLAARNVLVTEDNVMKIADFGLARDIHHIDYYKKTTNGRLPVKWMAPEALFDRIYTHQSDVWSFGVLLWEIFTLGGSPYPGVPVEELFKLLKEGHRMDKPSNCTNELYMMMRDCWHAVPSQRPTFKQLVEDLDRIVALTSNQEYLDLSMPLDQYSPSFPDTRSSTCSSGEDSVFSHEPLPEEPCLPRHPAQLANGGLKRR
Bone morphogenetic protein receptor type-2 (Homo sapiens), sequence (Q13873 whole entry, the tested form may be a part): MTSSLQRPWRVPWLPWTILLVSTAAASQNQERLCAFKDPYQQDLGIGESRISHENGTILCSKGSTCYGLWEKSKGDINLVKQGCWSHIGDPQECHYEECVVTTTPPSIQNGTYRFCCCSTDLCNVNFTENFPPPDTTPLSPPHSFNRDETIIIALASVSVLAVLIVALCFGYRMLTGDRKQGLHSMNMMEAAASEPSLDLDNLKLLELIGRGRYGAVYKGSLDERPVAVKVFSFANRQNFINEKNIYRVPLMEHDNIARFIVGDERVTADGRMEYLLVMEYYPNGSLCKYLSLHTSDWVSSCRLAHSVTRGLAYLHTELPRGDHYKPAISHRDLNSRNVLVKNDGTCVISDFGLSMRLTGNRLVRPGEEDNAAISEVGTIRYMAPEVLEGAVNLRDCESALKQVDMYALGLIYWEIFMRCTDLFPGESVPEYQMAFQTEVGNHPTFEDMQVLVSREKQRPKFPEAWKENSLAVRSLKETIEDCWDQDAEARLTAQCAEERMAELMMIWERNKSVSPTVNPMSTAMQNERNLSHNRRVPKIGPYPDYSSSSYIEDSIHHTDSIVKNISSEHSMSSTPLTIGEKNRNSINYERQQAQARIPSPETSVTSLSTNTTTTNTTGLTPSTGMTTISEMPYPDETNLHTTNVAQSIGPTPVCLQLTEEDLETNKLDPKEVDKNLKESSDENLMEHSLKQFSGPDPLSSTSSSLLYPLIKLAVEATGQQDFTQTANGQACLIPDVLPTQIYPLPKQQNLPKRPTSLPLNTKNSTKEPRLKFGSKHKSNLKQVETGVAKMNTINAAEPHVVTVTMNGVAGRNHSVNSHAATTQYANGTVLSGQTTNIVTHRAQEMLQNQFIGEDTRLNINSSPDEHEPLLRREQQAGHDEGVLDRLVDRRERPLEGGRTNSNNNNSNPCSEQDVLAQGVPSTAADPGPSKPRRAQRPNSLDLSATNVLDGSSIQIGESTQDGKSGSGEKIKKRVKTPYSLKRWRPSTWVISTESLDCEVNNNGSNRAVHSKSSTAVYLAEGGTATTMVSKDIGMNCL
Ribosomal protein S6 kinase alpha-5 (Homo sapiens), sequence (O75582 whole entry, looked up, the tested form may be a part): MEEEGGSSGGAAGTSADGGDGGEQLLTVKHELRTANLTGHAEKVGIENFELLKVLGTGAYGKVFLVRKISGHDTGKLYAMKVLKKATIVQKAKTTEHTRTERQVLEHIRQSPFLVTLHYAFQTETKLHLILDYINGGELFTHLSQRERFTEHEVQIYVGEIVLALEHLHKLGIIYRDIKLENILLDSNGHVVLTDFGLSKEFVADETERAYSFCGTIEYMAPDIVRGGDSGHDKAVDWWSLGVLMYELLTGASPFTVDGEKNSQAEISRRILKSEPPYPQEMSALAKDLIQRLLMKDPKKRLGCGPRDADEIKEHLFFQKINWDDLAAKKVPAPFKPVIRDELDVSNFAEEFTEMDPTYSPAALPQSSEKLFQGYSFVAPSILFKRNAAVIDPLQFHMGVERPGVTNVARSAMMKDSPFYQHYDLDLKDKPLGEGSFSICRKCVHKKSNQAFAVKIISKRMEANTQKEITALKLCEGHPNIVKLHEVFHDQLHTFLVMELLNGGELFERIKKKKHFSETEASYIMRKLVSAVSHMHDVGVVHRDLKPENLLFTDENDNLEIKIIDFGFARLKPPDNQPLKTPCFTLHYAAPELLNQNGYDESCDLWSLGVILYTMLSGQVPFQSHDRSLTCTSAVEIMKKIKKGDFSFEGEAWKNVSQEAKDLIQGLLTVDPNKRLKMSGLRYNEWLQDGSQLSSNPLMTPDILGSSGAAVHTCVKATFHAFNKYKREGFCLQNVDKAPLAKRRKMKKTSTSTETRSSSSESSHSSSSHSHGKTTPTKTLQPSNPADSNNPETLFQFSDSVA
Tyrosine-protein kinase HCK (Homo sapiens), sequence (P08631 2-526 limits assumed): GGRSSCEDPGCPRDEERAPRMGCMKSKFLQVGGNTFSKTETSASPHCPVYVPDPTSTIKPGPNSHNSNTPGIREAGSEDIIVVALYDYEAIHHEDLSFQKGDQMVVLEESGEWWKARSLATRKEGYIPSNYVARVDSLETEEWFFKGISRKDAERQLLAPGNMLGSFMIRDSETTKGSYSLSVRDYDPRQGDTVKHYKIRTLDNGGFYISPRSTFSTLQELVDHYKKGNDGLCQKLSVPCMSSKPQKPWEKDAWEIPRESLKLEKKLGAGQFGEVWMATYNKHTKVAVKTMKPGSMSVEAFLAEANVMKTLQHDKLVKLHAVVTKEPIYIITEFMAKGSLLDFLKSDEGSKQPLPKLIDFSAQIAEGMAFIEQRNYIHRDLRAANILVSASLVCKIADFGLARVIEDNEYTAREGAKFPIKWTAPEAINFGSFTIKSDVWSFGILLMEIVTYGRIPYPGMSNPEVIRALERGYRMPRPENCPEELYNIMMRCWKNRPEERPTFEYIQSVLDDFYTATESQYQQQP
Casein kinase II subunit alpha (Homo sapiens), sequence (P68400 whole entry, looked up, the tested form may be a part): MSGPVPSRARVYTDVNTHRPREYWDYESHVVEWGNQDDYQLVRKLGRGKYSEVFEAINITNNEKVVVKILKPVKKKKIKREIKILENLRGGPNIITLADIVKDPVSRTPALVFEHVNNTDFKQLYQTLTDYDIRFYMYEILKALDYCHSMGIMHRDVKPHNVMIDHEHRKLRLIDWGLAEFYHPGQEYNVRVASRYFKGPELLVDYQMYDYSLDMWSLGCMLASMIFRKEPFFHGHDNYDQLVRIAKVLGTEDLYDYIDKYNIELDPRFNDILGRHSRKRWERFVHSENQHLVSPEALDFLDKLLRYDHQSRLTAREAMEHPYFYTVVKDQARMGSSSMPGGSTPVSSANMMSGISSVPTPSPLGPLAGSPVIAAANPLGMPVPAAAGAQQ
Serine/threonine-protein kinase NIM1 (Homo sapiens), sequence (Q8IY84 whole entry, the tested form may be a part): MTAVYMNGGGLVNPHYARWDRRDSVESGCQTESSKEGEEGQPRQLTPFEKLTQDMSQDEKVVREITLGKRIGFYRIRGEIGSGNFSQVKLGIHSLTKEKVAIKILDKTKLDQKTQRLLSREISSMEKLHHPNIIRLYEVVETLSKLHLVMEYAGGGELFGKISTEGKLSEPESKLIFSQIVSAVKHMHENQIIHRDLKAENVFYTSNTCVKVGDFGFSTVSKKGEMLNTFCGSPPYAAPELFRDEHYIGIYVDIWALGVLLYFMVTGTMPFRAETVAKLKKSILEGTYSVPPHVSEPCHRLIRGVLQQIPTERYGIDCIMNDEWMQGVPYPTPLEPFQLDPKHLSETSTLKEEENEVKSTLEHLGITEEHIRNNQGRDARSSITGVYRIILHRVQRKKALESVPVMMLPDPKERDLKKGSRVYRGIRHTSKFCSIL
Bone morphogenetic protein receptor type-1B (Homo sapiens), sequence (O00238 whole entry, the tested form may be a part): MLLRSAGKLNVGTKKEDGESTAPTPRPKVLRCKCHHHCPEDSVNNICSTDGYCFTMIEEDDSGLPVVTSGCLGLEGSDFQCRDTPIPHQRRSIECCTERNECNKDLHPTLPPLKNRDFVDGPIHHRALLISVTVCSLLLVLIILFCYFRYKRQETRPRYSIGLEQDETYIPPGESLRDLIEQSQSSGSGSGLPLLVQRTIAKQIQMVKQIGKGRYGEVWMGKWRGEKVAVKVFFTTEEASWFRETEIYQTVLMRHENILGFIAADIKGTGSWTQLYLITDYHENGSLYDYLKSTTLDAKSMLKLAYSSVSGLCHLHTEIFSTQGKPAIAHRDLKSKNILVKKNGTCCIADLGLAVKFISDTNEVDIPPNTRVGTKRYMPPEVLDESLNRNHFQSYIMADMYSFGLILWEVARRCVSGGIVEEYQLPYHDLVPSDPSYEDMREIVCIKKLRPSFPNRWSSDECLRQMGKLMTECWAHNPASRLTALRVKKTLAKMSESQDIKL
RAC-alpha serine/threonine-protein kinase (Homo sapiens), sequence (P31749 whole entry): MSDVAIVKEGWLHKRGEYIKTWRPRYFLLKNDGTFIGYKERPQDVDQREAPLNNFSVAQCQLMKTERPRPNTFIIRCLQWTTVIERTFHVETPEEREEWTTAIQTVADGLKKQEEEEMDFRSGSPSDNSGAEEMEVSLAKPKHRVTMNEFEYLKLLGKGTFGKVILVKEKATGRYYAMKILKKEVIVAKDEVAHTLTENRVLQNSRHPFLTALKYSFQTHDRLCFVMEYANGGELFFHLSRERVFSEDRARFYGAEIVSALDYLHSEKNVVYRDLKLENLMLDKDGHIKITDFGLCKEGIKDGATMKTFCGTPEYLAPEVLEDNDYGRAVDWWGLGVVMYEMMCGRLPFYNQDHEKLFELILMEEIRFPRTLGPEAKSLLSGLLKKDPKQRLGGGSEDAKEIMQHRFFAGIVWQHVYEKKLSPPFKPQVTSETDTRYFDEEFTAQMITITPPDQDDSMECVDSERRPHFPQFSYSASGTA

Take `COc1cc(OC)c(Cl)c(N2Cc3cnc(Nc4ccc(F)cc4)nc3N(C3CCN(C(=O)/C=C/CN(C)C)CC3)C2=O)c1Cl`: the Activity in [1] was found to be 100%; in [2] it was 42%; in assay [3], 100%; in [4], 96%; in [5] it was 98%; in [6], 100%. The Activity in assay [7] is 96%; in [8], 99%; in [9], 100%; in assay [10] it was 99%; in assay [11], 94%; in assay [12], 100%. Also, the Activity amounted to 10% in assay [13]; 0.6% in assay [14]; 100% in [15]; 97% in assay [16]; 100% in [17]; 88% in [18]. The Activity in assay [19] was 85%; in [20], 97%; in [21], 88%.
